The full list was thinned out, with hits kept by preference.
PolyA inhibitor – yeast polyadenylation inhibition; S. cerevisiae SKY197-pL101 polyadenylation reporter, beta-gal luminescence; efflux-impaired pdr1/pdr3 knockout yeast; score 100 = 6 SD above DMSO; activity score, % at 12 µM; 300,000 compounds, 0.02% hits; AID 1875;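 active = lowest replicate activity score at least 50, where 100 means six control SD above control mean; inconclusive = lowest score under 50 but half or more replicates reach 50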;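 also: yeast exposed to compound for 9 h at 30 °C; higher score means more reporter readthrough which indicates perturbed polyadenylation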
L major viab – reduces viability of Leishmania major promastigotes; resazurin fluorescence viability; 200,000 compounds, 9% hits; inhibition, % at 10 µM; AID 1063; in the data active = inhibition above about 50%;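 also: promastigotes grown with compound for 44 hours at 28 °C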
NALP1 yeast inh – blocks the NALP1 inflammasome reconstituted in yeast. inhibition, % at 10 µM. 280,000 compounds, 0.61% hits. S. cerevisiae NALP1/ASC/caspase-1 growth, X-gal OD620, 72 h. AID 2071; in the data active = inhibition mostly above about 24%, no sharp cut-off; inactive = mostly below about 32%
Calb FLC – affects C. albicans growth with fluconazole | C. albicans CaCi-2 (fluconazole-resistant clinical isolate) + fluconazole, Alamar Blue growth, 48 h | growth inhibition, % (concentration not given with the values) | 300,000 compounds, 0.57% hits | AID 1979;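 active = growth inhibition above about 58% in most replicates, limit read from the data, passing the limit was not always enough; inconclusive = exactly half the replicates above a set limit; inactive = most replicates below a set limit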;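 also: all wells also contain fluconazole at 8 µg/ml as a sub-toxic cotreatment; 0% = median of DMSO wells and 100% = median of geldanamycin control wells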
NLRP3 yeast inh – inhibitors of NALP3 inflammasome in yeast; Yeast reconstituted NLRP3/ASC/caspase-1, beta-gal luminescence, 24 h; inhibition, % at 10 µM; 330,000 compounds, 0.39% hits; AID 2825;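 active = inhibition of 50% or more; inactive = inhibition below 50%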;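 also: plate controls were induced DMSO wells for no effect and uninduced yeast grown without galactose for full effect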
T cruzi repl – blocks replication of Trypanosoma cruzi; T. cruzi beta-gal in NIH3T3, luminescence, 90 h; inhibition, % (test concentration not listed); 300,000 compounds, 1.4% hits; AID 1885;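 active = mean inhibition across valid replicates above about 55%, limit read from the data; inconclusive = mean below that limit but half or more replicates reach it; inactive = mean below it, under half of replicates reach it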;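 also: signal also drops with host cell toxicity which is not excluded here; 0% = plate median of DMSO wells and 100% = zero luminescence signal; higher percent means less beta-gal luminescence so fewer parasites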
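System – NIH/3T3 host cells with β-galactosidase reporter T. cruzi · Doses – single 50 nL compound addition per well in DMSO · Reagent – 5000 T. cruzi trypomastigotes/well · Medium – Low-serum DMEM with 2% FBS · Timing – ≥90 h infection period, 3 h prior cell attachment · Evaluation – parasite load inhibition, % · Technique – GalScreen luminescence, 60 min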
Active calls of the source: *; ? = inconclusive; . = no result given.

SMILES	PolyA inhibitor	L major viab	NALP1 yeast inh	Calb FLC	NLRP3 yeast inh	T cruzi repl
CCC(=O)Nc1ccc(C(=O)OCc2ccc(Cl)c(Cl)c2)cc1	13	65*	6	-2	16	45
Cc1onc(-c2c(F)cccc2Cl)c1C(=O)O/N=C(\N)c1ccc([N+](=O)[O-])o1	-6	.	7	20	2	60*
CCOc1cc(CNCc2ccncc2)cc(Br)c1OCc1ccccc1F	3	92*	17	-1	22	17
Cc1ccc(C)c(N2CC(C(=O)OCC(=O)Nc3cc(C)on3)CC2=O)c1 (configuration not stated)	-1	.	8	-1	14	-9
NC(=O)c1ccc(NC(=O)COC(=O)/C=C/c2cn(-c3ccccc3)nc2-c2cccnc2)cc1	2	51*	19	4	9	-14
Cc1cccc(S(=O)(=O)c2c(N)n(/N=C/c3ccco3)c3nc4ccccc4nc23)c1	15	53*	-13	22	1	57*
Cc1ccc(-c2cc(C(F)F)n3ncc(C(=O)N4CCN5CCCC5C4)c3n2)cc1 (configuration not stated)	12	55*	20	-1	0	3
Nc1nnc(SC2CC(=O)N(c3ccccc3)C2=O)s1 (configuration not stated)	-4	3	37*	-2	22	28
COc1ccc(NC(=S)N(CCCN2CCC(C)CC2)Cc2cccs2)cc1Cl	8	99*	-3	-10	5	23
Cc1csc(/C(=N\O)c2csc(C)n2)n1	16	-8	12	-3	12	-1
O=C(CNC(=O)c1ccco1)OCC(=O)c1ccc([N+](=O)[O-])cc1	-17	.	20	19	-11	-8
O=C(c1ccc(Cl)cc1)c1c[nH]c(C(=O)C(Cl)(Cl)Cl)c1	-25	86*	8	-6	-3	-14
Cc1ccccc1Cn1c(O)c(N=NC(=S)Nc2ccccc2F)c2ccccc21	11	76*	19	-12	23	36
COc1ccccc1N1CCN(C(c2cc3ccc(C)cc3[nH]c2=O)c2nnnn2C2CCCC2)CC1 (configuration not stated)	12	62*	10	4	-16	15
Cc1ccc(C(=O)COC(=O)CCN2C(=O)C3C4C=CC(C5CC45)C3C2=O)cc1 (configuration not stated)	7	.	13	-1	8	-21
O=C(CNCc1cccs1)Nc1ccc(S(=O)(=O)N2CCCCC2)cc1	8	0	6	-5	13	-5
O=C(CCN1C(=O)c2ccc(Br)cc2C1=O)NC1CCCCC1	-6	.	-1	-1	14	0
COc1ccc(C(=O)Nc2cccc(OC)c2)cc1	.	-4	2	-21	26	0
CCN(CC)S(=O)(=O)c1ccc(/C=C/C(=O)OCC(=O)NCc2ccc3c(c2)OCO3)cc1	10	-9	-1	-5	-6	-10
Cc1ccc2nc(NC(=O)CCCC(=O)O)sc2c1	12	-4	-8	-9	15	-2
COc1ccc(CC(C)N2CCN(Cc3ccccc3)CC2)c(OC)c1 (configuration not stated)	-11	95*	46	11	18	61*
CCN(CC)CCCNC(=O)CSc1nc(-c2ccc(F)cc2)cc(C(F)(F)F)n1	-2	13	-4	-7	0	4
Cc1cc(C)c(S(=O)(=O)c2ccccc2C)c(OCC(C)(C)C)n1	-3	96*	2	0	-8	19
CCN(CC)C(=O)C1CCCN(c2ccc([N+](=O)[O-])cc2/C=N/NC(=O)c2cccc(O)c2)C1 (configuration not stated)	10	1	-2	14	16	7
CCC(CO)NCc1cc(OC)c(OCC(=O)NCCc2ccccc2)cc1Br (configuration not stated)	-24	97*	22	-2	-1	7
SMILES	PolyA inhibitor	L major viab	NALP1 yeast inh	Calb FLC	NLRP3 yeast inh	T cruzi repl
CCOC(=O)CC(/C(C)=N\O)c1ccccc1 (configuration not stated)	1	-5	7	99*	9	6
CN(CC(=O)Nc1cccc(F)c1)C(=O)CSc1ccccc1	19	.	.	-5	5	3
COc1ccccc1N1CCN(S(=O)(=O)c2cccs2)CC1	4	54*	4	6	18	1
Cc1c(Cl)cccc1NC(=S)N(Cc1cccnc1)Cc1ccccc1Cl	-14	95*	20	-5	-1	75*
O=C(NC1=C(NC2CCS(=O)(=O)C2)C(=O)c2ccccc2C1=O)c1ccccc1 (configuration not stated)	-5	99*	8	-8	8	-27
CCN1CCCC1CNC(=O)c1cc2c(-c3cccc(OC)c3)nn(C)c2s1 (configuration not stated)	0	82*	3	-4	0	40
CCN(CC)c1ccc(NC(=O)COc2ccccc2C)cc1S(=O)(=O)Nc1ccccc1OC	-4	42	18	-2	11	5
CC(Oc1ccccc1F)c1nnc(SCC(=O)N(c2ccccc2)C2CCS(=O)(=O)C2)o1 (configuration not stated)	.	.	.	.	0	.
COc1cccc(C(=O)NCCS(=O)(=O)N2CCC3(CC2)OCCO3)c1	6	.	.	-3	13	-4
CN(C1=C(NC(=O)c2ccc(Cl)cc2)C(=O)c2ccccc2C1=O)c1ccccc1	-23	64*	34	3	15	-5
CCN(CC)S(=O)(=O)c1cccc(-c2n[nH]c(=S)n2CC(C)C)c1	3	0	7	-10	22	4
O=C(COc1ccc(F)cc1F)N1CCCCCCC1	9	.	.	-1	-1	0
Cc1ccc(S(=O)(=O)N2CCOCC2)cc1C(=O)OCC(=O)NCc1ccccc1	5	.	.	2	20	-3
Cc1[nH]n(-c2cccc3ccccc23)c(=O)c1/C=N/NC(=O)c1cccc([N+](=O)[O-])c1	2	-5	29	80*	13	-18
CCCCC(=O)C1CCN(Cc2ccccc2)CC1	-9	67*	-1	-12	31	8
O=C(COC(=O)c1cc[n+]([O-])cc1)Nc1ccc(F)c([N+](=O)[O-])c1	11	-2	24	0	4	-6
C=CCOc1ccc(C2=NOC(C(=O)Nc3ccc4c(c3)OCCO4)C2)cc1OC (configuration not stated)	-4	.	21	4	26	13
CC(Sc1ccccc1)C(=O)N(CCC#N)Cc1cccnc1 (configuration not stated)	.	7	24	-9	-6	.
CC1c2[nH]c3ccccc3c2C[C@H]2C(=O)N(CCO)CC(=O)N12 (some centres not stated)	7	.	4	-5	7	-14
CN1CC(c2ccc(Cl)c(Cl)c2)[C@@]2(COc3ccccc3C2=O)[C@@]12C(=O)Nc1ccccc12 (some centres not stated)	-11	81*	27	-10	-9	49
CCOC(=O)C1CCN(C(c2cccnc2)c2c(NC(=O)c3ccco3)sc(C)c2C)CC1 (configuration not stated)	14	93*	13	?	13	65*

Bioassay records (PubChem)
